For series [1], the target named is Metabotropic glutamate receptor 5 (Homo sapiens, UniProt P41594). The series can be described thus: In vitro potency against human recombinant mGlu5 receptor was determined by [Ca2+] flux assay using glutamate as agonist. The format is functional. In outline:
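Ltk cells stably expressing human recombinant mGlu5; automated assay of cytosolic Ca²⁺ changes by fura-2 fluorescence; IC50 from antagonist response. Mean with a spread value and n in parentheses.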

Series [2] can be described thus: logD value was determined. The format is physicochemical. Conditions: octanol/water.
Series [3] deals with Metabotropic glutamate receptor 5 (Rattus norvegicus, UniProt P31424). Put plainly: Displacement by compound of [3H]3-methoxy-5-(pyridin-2-ylethynyl)pyridine from rat cortical membranes. The format is cell membranes, Membrane. A digest of the protocol: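 Native rat mGlu5 binding: rat cortical membranes, displacement of [³H]-3-methoxy-5-(pyridin-2-ylethynyl)pyridine by test compound; Ki derived.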
Sequence of Metabotropic glutamate receptor 5 (Rattus norvegicus, UniProt P31424) (P31424 whole entry): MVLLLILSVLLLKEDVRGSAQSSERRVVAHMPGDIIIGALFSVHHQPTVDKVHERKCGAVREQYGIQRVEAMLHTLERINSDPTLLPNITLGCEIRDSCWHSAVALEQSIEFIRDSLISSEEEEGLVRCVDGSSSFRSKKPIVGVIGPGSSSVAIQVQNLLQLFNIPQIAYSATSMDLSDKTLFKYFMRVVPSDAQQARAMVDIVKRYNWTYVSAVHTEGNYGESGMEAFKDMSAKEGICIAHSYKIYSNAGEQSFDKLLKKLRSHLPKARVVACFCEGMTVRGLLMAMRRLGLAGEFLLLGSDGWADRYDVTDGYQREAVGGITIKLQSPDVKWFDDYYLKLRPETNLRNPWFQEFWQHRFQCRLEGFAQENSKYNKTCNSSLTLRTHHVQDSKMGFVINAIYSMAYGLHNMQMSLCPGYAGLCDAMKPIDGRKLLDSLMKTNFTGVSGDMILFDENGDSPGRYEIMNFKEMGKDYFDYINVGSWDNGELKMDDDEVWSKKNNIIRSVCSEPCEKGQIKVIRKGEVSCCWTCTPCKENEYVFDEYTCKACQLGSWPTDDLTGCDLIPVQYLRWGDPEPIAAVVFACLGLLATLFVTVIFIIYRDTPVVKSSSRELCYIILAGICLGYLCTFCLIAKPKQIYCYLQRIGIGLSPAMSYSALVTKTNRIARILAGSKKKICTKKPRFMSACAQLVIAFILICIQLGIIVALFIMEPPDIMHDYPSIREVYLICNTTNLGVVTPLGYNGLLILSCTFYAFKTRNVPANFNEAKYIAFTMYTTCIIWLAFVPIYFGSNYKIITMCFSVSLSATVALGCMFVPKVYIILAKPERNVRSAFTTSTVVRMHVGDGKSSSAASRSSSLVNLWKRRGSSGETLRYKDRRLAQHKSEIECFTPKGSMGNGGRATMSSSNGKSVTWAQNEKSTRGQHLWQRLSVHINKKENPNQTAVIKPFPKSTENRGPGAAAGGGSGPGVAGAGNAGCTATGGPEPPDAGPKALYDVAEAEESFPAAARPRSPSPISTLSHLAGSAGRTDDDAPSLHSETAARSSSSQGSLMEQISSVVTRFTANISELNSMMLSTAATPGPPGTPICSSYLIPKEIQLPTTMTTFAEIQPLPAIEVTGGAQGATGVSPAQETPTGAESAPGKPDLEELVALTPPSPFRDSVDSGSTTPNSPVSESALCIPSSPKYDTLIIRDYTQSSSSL

Series [4] can be described thus: Maximum plasma concentration of compound after p.o. administration. The format is ADME, organism-based. Set-up: route oral. Conditions: rat, po. In outline:
(§1)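 Rat pharmacokinetics with two dosing regimens. In one, iv at 2 mg/kg with po at 10 mg/kg. In the other, iv at 1 mg/kg with po at 2 mg/kg. Bioavailability, clearance, half-life and Cmax come from plasma after each route.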

Series [5] is described as follows: Half-life of compound after i.v. administration. The format is ADME, organism-based. The following applies: rat, in vivo, iv. In outline:
as §1

The nature of series [6]: Plasma clearance of compound upon i.v. administration at 1 mg/kg. It counts as ADME, organism-based. More on the design: dose 1 mg/kg, route intravenous. Conditions: rat, iv, read-out: Clp. In outline:
as §1

Series [7] can be described thus: Plasma clearance of compound upon p.o. administration at 2 mg/kg. More on the design: dose 2 mg/kg, route oral. Conditions: rat, po, read-out: Clp. It counts as ADME, organism-based. A digest of the protocol:
as §1

A short description of series [8]: Bioavailability of compound was determined upon i.v. administration at 1 mg/kg in rat. It counts as ADME, organism-based. Conditions: in vivo, iv. In outline: as §1
Series [9] can be described thus: Bioavailability of compound was determined upon p.o. administration at 2 mg/kg in rat. It counts as ADME, organism-based. The following applies: in vivo, po. In outline: as §1
Series [10] is described as follows: Plasma clearance of compound upon i.v. administration at 2 mg/kg. Conditions: rat, iv, read-out: Clp. Set-up: dose 2 mg/kg, route intravenous. The format is ADME, organism-based. A digest of the protocol:
as §1

Series [11] in a line: Plasma clearance of compound upon p.o. administration at 10 mg/kg. The format is ADME, organism-based. More on the design: dose 10 mg/kg, route oral. The following applies: rat, po, read-out: Clp. A digest of the protocol:
as §1

The nature of series [12]: Bioavailability in rat (dose 2 mg/kg i.v.). It counts as ADME, organism-based. Conditions: in vivo, iv. A digest of the protocol:
as §1

Series [13] can be described thus: Bioavailability in rat (dose 10 mg/kg p.o.). The format is ADME, organism-based. Conditions: in vivo, po. In outline:
as §1

Sequence of Metabotropic glutamate receptor 5 (Homo sapiens, UniProt P41594) (P41594 whole entry): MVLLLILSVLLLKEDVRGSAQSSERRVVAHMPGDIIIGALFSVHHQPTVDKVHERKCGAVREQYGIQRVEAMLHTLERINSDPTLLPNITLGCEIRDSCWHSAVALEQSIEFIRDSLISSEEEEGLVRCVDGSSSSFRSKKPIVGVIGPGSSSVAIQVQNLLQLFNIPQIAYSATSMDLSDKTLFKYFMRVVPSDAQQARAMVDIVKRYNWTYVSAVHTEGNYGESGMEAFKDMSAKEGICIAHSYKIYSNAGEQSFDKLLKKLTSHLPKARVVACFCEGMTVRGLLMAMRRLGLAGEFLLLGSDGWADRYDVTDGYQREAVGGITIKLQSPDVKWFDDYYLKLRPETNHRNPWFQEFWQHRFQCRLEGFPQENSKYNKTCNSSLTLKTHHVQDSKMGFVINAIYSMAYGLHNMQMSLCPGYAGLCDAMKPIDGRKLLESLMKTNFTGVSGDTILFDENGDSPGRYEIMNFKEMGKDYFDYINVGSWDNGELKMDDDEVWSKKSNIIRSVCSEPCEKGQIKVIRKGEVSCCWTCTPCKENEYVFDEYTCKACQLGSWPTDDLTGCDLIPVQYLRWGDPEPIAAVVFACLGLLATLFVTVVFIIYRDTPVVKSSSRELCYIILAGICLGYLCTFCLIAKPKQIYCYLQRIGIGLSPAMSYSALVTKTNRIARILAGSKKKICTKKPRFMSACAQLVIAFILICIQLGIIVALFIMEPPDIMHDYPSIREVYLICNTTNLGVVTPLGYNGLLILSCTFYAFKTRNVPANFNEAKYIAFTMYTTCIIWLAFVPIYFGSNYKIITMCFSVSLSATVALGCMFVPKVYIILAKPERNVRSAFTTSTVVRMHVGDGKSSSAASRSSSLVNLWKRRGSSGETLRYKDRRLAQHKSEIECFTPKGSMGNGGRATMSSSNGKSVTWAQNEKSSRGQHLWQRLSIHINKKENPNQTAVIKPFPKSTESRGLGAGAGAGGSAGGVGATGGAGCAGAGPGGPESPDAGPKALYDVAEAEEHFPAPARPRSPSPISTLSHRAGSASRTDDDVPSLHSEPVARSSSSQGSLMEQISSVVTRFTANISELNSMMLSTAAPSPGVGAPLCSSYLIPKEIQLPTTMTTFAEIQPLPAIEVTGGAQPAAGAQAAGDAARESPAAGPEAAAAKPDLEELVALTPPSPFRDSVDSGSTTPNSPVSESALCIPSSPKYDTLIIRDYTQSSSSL

Take `Cc1nc(C#Cc2ccc(-c3ccncc3)nc2)cs1`: in series [1], the IC50 (in general, the point on the concentration scale where inhibition reaches its midpoint) was found to be 29 nM. Besides, the logD – broadly, lipophilicity at a set pH, counting ionised and neutral species – in [2] amounted to 2.9. Moreover, in [3], the Ki (as a rule, a measure of affinity in units of concentration, obtained from inhibition or displacement) came to 21 nM.
Consider `Cc1nc(C#Cc2ccccc2C)cs1`, for which the IC50 in series [1] was 15 nM. The same molecule yielded a logD in [2] of 3.8. Further, the Ki in series [3] amounted to 51 nM.
In the case of `Cc1nc(C#Cc2cncc(-c3ccncc3)c2)cs1`, the half-inhibitory concentration (IC50) in [1] was found to be 18 nM. Besides, the logD in series [2] was found to be 2.6. This molecule showed a Ki in series [3] of 15 nM.
For the molecule `Cc1cccc(C#Cc2csc(C)n2)c1`, the logD in [2] amounted to 3.9.
With `Cc1nc(C#Cc2cncc(-c3ccccn3)c2)cs1`, in series [1], the IC50 came to 22 nM. The log distribution coefficient (logD) in [2] worked out at 2.8. This molecule also showed a Ki in [3] of 28 nM.
As to `Cc1nc(C#Cc2ccccc2-c2ccccc2)cs1`, the IC50 in series [1] is 423 nM. Also, the Ki in [3] stood at 145 nM.
Consider `Cc1nc(C#Cc2cncc(-c3cccnc3)c2)cs1`, for which the IC50 in series [1] came to 3 nM. For the same molecule, the concentration in series [4] peaked (Cmax) at 800 nM. Further, the half-life (usually the time needed for the level to fall by half in the phase considered) in series [5] was 1.6 h. Moreover, the clearance in series [6] came out at 29 mL/min/kg. In addition, the CL/F in series [7] is 29 mL/min/kg. Further, the bioavailability in series [8] and in [9] was 26% throughout. Further, the logD in series [2] stood at 2.4. Also, in series [3], the Ki came to 1 nM.
Molecule `Cc1nc(C#Cc2ccc(-c3ccccc3)nc2)cs1` had a logD in series [2] of 3.9.
`Cc1nc(C#Cc2ccc(-c3ccccc3)cc2)cs1`: the IC50 in series [1] came to 22 nM. In addition, the logD in series [2] came to 5. Also, in series [3], the affinity corresponds to a Ki of 43 nM.
In the case of `Cc1nc(C#Cc2cncc(-c3ccccc3)c2)cs1`, the IC50 in series [1] was found to be 2 nM. This molecule also displayed a logD in series [2] of 4.1. The same molecule gave a Ki in [3] of 40 nM.
Taken in the same sequence, the figures for `Cc1ccc(C#Cc2csc(C)n2)cc1` were 845 nM, 3.9 and 638 nM.
Turning to `Cc1nc(C#Cc2cccnc2)cs1`, in [10], the clearance is 28 mL/min/kg. Also, the peak level in [4] (Cmax) was 2000 nM. Also, the half-life in [5] was 8.3 h. In series [11], the CL/F stood at 28 mL/min/kg. Further, the bioavailability in series [12] and in series [13] was 16% throughout.
As to `Cc1nc(C#Cc2ccncc2)cs1`, in series [1], the IC50 came to 127 nM. The same molecule came in with a Ki in series [3] of 218 nM.
`Cc1nc(C#Cc2ccc(-c3ccccn3)nc2)cs1`: the IC50 in series [1] was 4 nM. The molecule further displayed a logD in series [2] of 3.7. In [3], this molecule registered a Ki of 16 nM.
On to `Cc1nc(C#Cc2cccc(-c3ccccc3)c2)cs1`, for which the logD in series [2] was determined as 4.1.
As for `Cc1nc(C#Cc2ccc(-c3cccnc3)nc2)cs1`, the clearance in [10] amounted to 15 mL/min/kg. In addition, the Cmax – broadly, the highest concentration seen after dosing – in series [4] turned out to be 6500 nM. Besides, in [5], the half-life was 0.8 h. For the same molecule, the CL/F in [11] was 15 mL/min/kg. Also, the bioavailability in series [12] and in [13] was 100% throughout. Besides, the logD in series [2] amounted to 3.1.
`Cc1nc(C#Cc2ccccc2)cs1`: the IC50 in series [1] came out at 4 nM. For the same molecule, in [3], the Ki stood at 9 nM.
In [3], `Cc1nc(C#Cc2ccccn2)cs1` showed an inhibition constant Ki of 54 nM.

For the origin of these results see ChEMBL document CHEMBL1137127 (Bioorg Med Chem Lett, 2004).
